Values after ≈ are worked out from the molar mass of the structure shown.
How the values were obtained:
Format in all cases: functional
NCI-H522 = test: Cytotoxicity against human NCI-H522 cells assessed as growth inhibition at 10 uM after 48 hrs by SRB assay; conditions: NCI-H522, 48 h, read-out: GI
Summary of the method: (§1)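 NCI-60 one-dose primary screen run by the NCI Drug Evaluation Branch across the full 60-line panel. Single high-dose treatment with 48 h continuous drug exposure. Cell growth estimated by sulforhodamine B protein staining. Results given as percent growth of treated cells and expressed as percentage growth inhibition.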

Bacillus spizizenii [1] = test: Bactericidal activity against Bacillus subtilis ATCC 6633 after 18 hrs; conditions: ATCC 6633, 18 h
Summary of the method: (§2)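 Continuation of the broth-dilution MIC test. A loopful from each tube without visible growth spread on a quarter of a Mueller-Hinton agar plate and incubated 18 h. Lowest concentration giving no growth on subculture taken as the MBC.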

Candida albicans = test: Antifungal activity against Candida albicans ATCC 10231 assessed as growth inhibition at 1 mg/mL after 48 hrs by agar-cup diffusion method; conditions: ATCC 10231, 48 h, read-out: DIZ
Summary of the method: (§3)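 Agar-cup diffusion: 1 mL of 6 h broth culture seeded per 100 mL molten sterile agar at 45 °C and poured into plates. 8 mm cups cut, each filled with 0.1 mL of 1 mg/mL test solution. Incubated 37 °C for 24 h, 48 h for C. albicans. DMSO control per organism. Inhibition zone diameter in mm, mean of three measurements.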

SN12C = test: Cytotoxicity against human SN12C cells assessed as growth inhibition at 10 uM after 48 hrs by SRB assay; conditions: read-out: GI; summary of the method: as §1
Bacillus spizizenii [2] = test: Antibacterial activity against Bacillus subtilis ATCC 6633 assessed as growth inhibition at 1 mg/mL after 24 hrs by agar-cup diffusion method; conditions: ATCC 6633, 24 h, read-out: DIZ; summary of the method: as §3
SR = test: Cytotoxicity against human SR cells assessed as growth inhibition at 10 uM after 48 hrs by SRB assay; conditions: read-out: GI; summary of the method: as §1
A498 = test: Cytotoxicity against human A498 cells assessed as growth inhibition at 10 uM after 48 hrs by SRB assay; conditions: A498, 48 h, read-out: GI; summary of the method: as §1
MDA-MB-468 = test: Cytotoxicity against human MDA-MB-468 cells assessed as growth inhibition at 10 uM after 48 hrs by SRB assay; conditions: MDA-MB-468, 48 h, read-out: GI; summary of the method: as §1
Escherichia coli [3] = test: Bactericidal activity against Escherichia coli ATCC 25922 after 18 hrs; conditions: ATCC 25922, 18 h; summary of the method: as §2
Escherichia coli [4] = test: Antibacterial activity against Escherichia coli ATCC 25922 assessed as growth inhibition after 48 hrs by two-fold serial dilution assay; conditions: ATCC 25922, 48 h
Summary of the method: (§4)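 Twofold serial broth dilution run on compounds giving inhibition zones of 13 mm or more. Organisms pre-grown in suitable broth at 37 °C, 24 h for bacteria and 48 h for fungi. Dilution series 200, 100, 50, 25, 12.5, 6.25. Each 5 mL tube inoculated with 0.1 mL and incubated 37 °C for 48 h. Tubes scored for presence or absence of growth.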

MOLT-4 = test: Cytotoxicity against human MOLT4 cells assessed as growth inhibition at 10 uM after 48 hrs by SRB assay; conditions: MOLT-4, 48 h, read-out: GI; summary of the method: as §1
Staphylococcus aureus = test: Bactericidal activity against Staphylococcus aureus ATCC 6538 after 18 hrs; conditions: ATCC 6538, 18 h; summary of the method: as §2
NCI-H226 = test: Cytotoxicity against human NCI-H226 cells assessed as growth inhibition at 10 uM after 48 hrs by SRB assay; conditions: NCI-H226, 48 h, read-out: GI; summary of the method: as §1
UACC-62 = test: Cytotoxicity against human UACC62 cells assessed as growth inhibition at 10 uM after 48 hrs by SRB assay; conditions: UACC-62, 48 h, read-out: GI; summary of the method: as §1
HCT-15 = test: Cytotoxicity against human HCT15 cells assessed as growth inhibition at 10 uM after 48 hrs by SRB assay; conditions: HCT-15, 48 h, read-out: GI; summary of the method: as §1
SNB-75 = test: Cytotoxicity against human SNB75 cells assessed as growth inhibition at 10 uM after 48 hrs by SRB assay; conditions: SNB-75, 48 h, read-out: GI; summary of the method: as §1
HOP-92 = test: Cytotoxicity against human HOP92 cells assessed as growth inhibition at 10 uM after 48 hrs by SRB assay; conditions: HOP-92, 48 h, read-out: GI; summary of the method: as §1
Pseudomonas aeruginosa = test: Antibacterial activity against Pseudomonas aeruginosa ATCC 27853 assessed as growth inhibition at 1 mg/mL after 24 hrs by agar-cup diffusion method; conditions: ATCC 27853, 24 h, read-out: DIZ; summary of the method: as §3
HT-29 = test: Cytotoxicity against human HT-29 cells assessed as growth inhibition at 10 uM after 48 hrs by SRB assay; conditions: HT-29, 48 h, read-out: GI; summary of the method: as §1
HCT-116 = test: Cytotoxicity against human HCT116 cells assessed as growth inhibition at 10 uM after 48 hrs by SRB assay; conditions: HCT-116, 48 h, read-out: GI; summary of the method: as §1
SW-620 = test: Cytotoxicity against human SW620 cells assessed as growth inhibition at 10 uM after 48 hrs by SRB assay; conditions: SW-620, 48 h, read-out: GI; summary of the method: as §1
Bacillus spizizenii [5] = test: Antibacterial activity against Bacillus subtilis ATCC 6633 assessed as growth inhibition after 48 hrs by two-fold serial dilution assay; conditions: ATCC 6633, 48 h; summary of the method: as §4
SK-MEL-2 = test: Cytotoxicity against human SK-MEL-2 cells assessed as growth inhibition at 10 uM after 48 hrs by SRB assay; conditions: SK-MEL-2, 48 h, read-out: GI; summary of the method: as §1
IGROV-1 = test: Cytotoxicity against human IGROV1 cells assessed as growth inhibition at 10 uM after 48 hrs by SRB assay; conditions: IGROV-1, 48 h, read-out: GI; summary of the method: as §1
HCC 2998 = test: Cytotoxicity against human HCC2998 cells assessed as growth inhibition at 10 uM after 48 hrs by SRB assay; conditions: HCC 2998, 48 h, read-out: GI; summary of the method: as §1
U-251 = test: Cytotoxicity against human U251 cells assessed as growth inhibition at 10 uM after 48 hrs by SRB assay; conditions: U-251, 48 h, read-out: GI; summary of the method: as §1
T47D = test: Cytotoxicity against human T47D cells assessed as growth inhibition at 10 uM after 48 hrs by SRB assay; conditions: read-out: GI; summary of the method: as §1
SF-268 = test: Cytotoxicity against human SF268 cells assessed as growth inhibition at 10 uM after 48 hrs by SRB assay; conditions: SF-268, 48 h, read-out: GI; summary of the method: as §1
NCI-H322M = test: Cytotoxicity against human NCI-H322M cells assessed as growth inhibition at 10 uM after 48 hrs by SRB assay; conditions: read-out: GI; summary of the method: as §1
MCF7 = test: Cytotoxicity against human MCF7 cells assessed as growth inhibition at 10 uM after 48 hrs by SRB assay; conditions: MCF7, 48 h, read-out: GI; summary of the method: as §1
K562 = test: Cytotoxicity against human K562 cells assessed as growth inhibition at 10 uM after 48 hrs by SRB assay; conditions: K562, 48 h, read-out: GI; summary of the method: as §1
[6] = Cytotoxicity against human NCI-ADR-RES cells assessed as growth inhibition at 10 uM after 48 hrs by SRB assay; conditions: read-out: GI; summary of the method: as §1

| SMILES | inhibition of growth at 10 µM (NCI-H522) | MBC (Bacillus spizizenii [1]) | zone of inhibition at 1000 µg/mL (Candida albicans) | inhibition of growth at 10 µM (SN12C) | zone of inhibition at 1000 µg/mL (Bacillus spizizenii [2]) | inhibition of growth at 10 µM (SR) | inhibition of growth at 10 µM (A498) | inhibition of growth at 10 µM (MDA-MB-468) | MBC (Escherichia coli [3]) | MIC (Escherichia coli [4]) | inhibition of growth at 10 µM (MOLT-4) | MBC (Staphylococcus aureus) | inhibition of growth at 10 µM (NCI-H226) | inhibition of growth at 10 µM (UACC-62) | inhibition of growth at 10 µM (HCT-15) | inhibition of growth at 10 µM (SNB-75) | inhibition of growth at 10 µM (HOP-92) | zone of inhibition at 1000 µg/mL (Pseudomonas aeruginosa) | inhibition of growth at 10 µM (HT-29) | inhibition of growth at 10 µM (HCT-116) | further results |
| --- | --- | --- | --- | --- | --- | --- | --- | --- | --- | --- | --- | --- | --- | --- | --- | --- | --- | --- | --- | --- | --- |
| Cc1nc(NC(=S)Nc2ccc(F)cc2)sc1C(=O)NN | < 10% | 12.5 µg/mL (≈ 38.4 µM) | > 13 mm | 2.43% | > 13 mm | < 10% | < 10% | 5.5% | 12.5 µg/mL (≈ 38.4 µM) | 12.5 µg/mL (≈ 38.4 µM) | < 10% | 6.25 µg/mL (≈ 19.2 µM) | 5.35% | 10.8% | < 10% | 7.19% | 33.7% | > 13 mm | < 10% | 7.87% | inhibition of growth at 10 µM (SW-620): 6.48%; MIC (Bacillus spizizenii [5]): 12.5 µg/mL (≈ 38.4 µM); inhibition of growth at 10 µM (SK-MEL-2): 30%; inhibition of growth at 10 µM (IGROV-1): 6.51%; inhibition of growth at 10 µM (HCC 2998): 10.5%; inhibition of growth at 10 µM (U-251): 5.41%; inhibition of growth at 10 µM (T47D): 2.52%; inhibition of growth at 10 µM (SF-268): < 10%; inhibition of growth at 10 µM (NCI-H322M): 15.1%; inhibition of growth at 10 µM (MCF7): < 10%; inhibition of growth at 10 µM (K562): < 10%; inhibition of growth at 10 µM [6]: 10% |
| Cc1nc(NC(=O)NC2CCCCC2)sc1C(=O)NN | 99.5% | 100 µg/mL (≈ 336 µM) | > 13 mm | < 10% | > 13 mm | < 10% | < 10% | 3.73% | 100 µg/mL (≈ 336 µM) | 50 µg/mL (≈ 168 µM) | < 10% | 50 µg/mL (≈ 168 µM) | < 10% | 10.2% | 9.55% | < 10% | 82.8% | > 13 mm | 5.51% | 16.3% | inhibition of growth at 10 µM (SW-620): < 10%; MIC (Bacillus spizizenii [5]): 100 µg/mL (≈ 336 µM); inhibition of growth at 10 µM (SK-MEL-2): 29.3%; inhibition of growth at 10 µM (IGROV-1): 28%; inhibition of growth at 10 µM (HCC 2998): < 10%; inhibition of growth at 10 µM (U-251): 2.59%; inhibition of growth at 10 µM (T47D): < 10%; inhibition of growth at 10 µM (SF-268): < 10%; inhibition of growth at 10 µM (NCI-H322M): < 10%; inhibition of growth at 10 µM (MCF7): < 10%; inhibition of growth at 10 µM (K562): < 10%; inhibition of growth at 10 µM [6]: 3.01% |
| CCOC(=O)c1sc(NC(=O)NC2CCCCC2)nc1C | < 10% | 100 µg/mL (≈ 321 µM) | > 13 mm | 5.62% | > 13 mm | 35.3% | 15.3% | < 10% | 100 µg/mL (≈ 321 µM) | 50 µg/mL (≈ 161 µM) | 12.3% | 50 µg/mL (≈ 161 µM) | 9.89% | 26% | 14.3% | < 10% | 53.9% | > 13 mm | 15.5% | 14.2% | inhibition of growth at 10 µM (SW-620): 7.5%; MIC (Bacillus spizizenii [5]): 100 µg/mL (≈ 321 µM); inhibition of growth at 10 µM (SK-MEL-2): 64.1%; inhibition of growth at 10 µM (IGROV-1): 43.7%; inhibition of growth at 10 µM (HCC 2998): < 10%; inhibition of growth at 10 µM (U-251): < 10%; inhibition of growth at 10 µM (T47D): 4.11%; inhibition of growth at 10 µM (SF-268): 12.6%; inhibition of growth at 10 µM (NCI-H322M): < 10%; inhibition of growth at 10 µM (MCF7): 12.7%; inhibition of growth at 10 µM (K562): 9.69%; inhibition of growth at 10 µM [6]: 8.96% |

Reference: ChEMBL document CHEMBL3124924, “Bifunctional ethyl 2-amino-4-methylthiazole-5-carboxylate derivatives: synthesis and in vitro biological evaluation as antimicrobial and anticancer agents” (2014)
